# Experimental data taken from ChEMBL document CHEMBL1153722, “Design, synthesis, and characterization of peptide-based rab geranylgeranyl transferase inhibitors” (J Med Chem, 2009).
# Square brackets hold non-standard residues; d marks the D form. Peptide text beside a SMILES is read from it. * marks the point of attachment. NMeY = CN[C@@H](Cc1ccc(O)cc1)C(=O)O; Hydrocinnamoyl = O=C(CCc1ccccc1)*; Palmitoyl = CCCCCCCCCCCCCCCC(=O)*; NMeF = CN[C@@H](Cc1ccccc1)C(=O)O; Myristoyl = CCCCCCCCCCCCCC(=O)*; Undecanoyl = CCCCCCCCCCC(=O)*; Lauroyl = CCCCCCCCCCCC(=O)*; Nicotinoyl = O=C(c1cccnc1)*; Morpholide = C1CN(*)CCO1; Cbz = O=C(OCc1ccccc1)*; NHBn = c1ccc(CN*)cc1; NHPh = c1ccc(N*)cc1; NHNH2 = NN*; NHOH = ON*
# Species: Rattus norvegicus
# Test: Inhibition of rat recombinant Rab geranylgeranyltransferase at 100 uM in presence of canine Rab7 and rat REP1 NBD-FPP based continuous fluorimetric assay
# Method in brief: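 Continuous fluorometric assay in 96/384-well format: 3 μM Rab7, 3 μM REP1, 9 μM NBD-FPP and 400 nM RabGGTase, with or without inhibitor. […] IC50 was calculated from three independent measurements.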
row,Compound,inhibition [%]
1,CCCCCCCCCCCCCC(=O)N[C@@H](Cc1ccc(O)cc1)C(=O)N[C@@H](Cc1ccc(O)cc1)C(=O)N[C@@H](Cc1ccc(O)cc1)C(=O)N1CCOCC1 (Myristoyl-Tyr-Tyr-Tyr-Morpholide),95
2,COC(=O)[C@H](Cc1ccc(O)cc1)NC(=O)CNC(=O)[C@H](Cc1ccc(O)cc1)NC(=O)c1ccc(F)cc1,93
3,C[C@@H](O)[C@H](NC(=O)C(Br)C(Br)c1ccccc1)C(=O)N[C@@H](Cc1ccccc1)C(=O)N[C@@H](CCC(N)=O)C(=O)OCCCl (some centres undefined),64
4,CCCCCCCCCCCC(=O)N[C@@H](Cc1c[nH]cn1)C(=O)N[C@@H](Cc1ccccc1)C(=O)N[C@@H](Cc1ccc(O)cc1)C(=O)NO (Lauroyl-His-Phe-Tyr-{NHOH}),89
5,NC(=O)[C@H](CO)NC(=O)CNC(=O)[C@H](CO)NC(=O)CCc1ccccc1 (Hydrocinnamoyl-Ser-Gly-Ser-NH2),85
6,CCCCCCCCCCCOc1ccc(C(=O)N[C@@H](Cc2cnc[nH]2)C(=O)N[C@@H](Cc2ccc(O)cc2)C(=O)N[C@@H](Cc2ccccc2)C(=O)NCC(O)CO)cc1 (some centres undefined),93
7,O=C(CNC(=O)[C@H](Cc1ccc(O)cc1)NC(=O)c1coc(-c2ccccc2)n1)N[C@@H](Cc1c[nH]c2ccccc12)C(=O)O,59
8,O=C(N[C@H](Cc1ccc(O)cc1)C(=O)N[C@@H](Cc1ccc(O)cc1)C(=O)N[C@@H](Cc1ccc(O)cc1)C(=O)O)OCc1ccccc1,42
9,NNC(=O)[C@H](CO)NC(=O)CNC(=O)[C@H](CO)NC(=O)CCc1ccccc1 (Hydrocinnamoyl-Ser-Gly-Ser-NHNH2),94
10,CCCCCCCCCCC(=O)N[C@@H](Cc1c[nH]cn1)C(=O)N[C@@H](Cc1ccccc1)C(=O)N[C@@H](Cc1ccc(O)cc1)C(=O)NO (Undecanoyl-His-Phe-Tyr-{NHOH}),89
11,CCCCCCCCCCCOc1ccc(C(=O)N[C@@H](Cc2c[nH]cn2)C(=O)N[C@@H](Cc2ccc(O)cc2)C(=O)N[C@@H](Cc2ccccc2)C(N)=O)cc1,81
12,Cc1nc(C)c(C(=O)OC[C@H](NC(=O)[C@H](Cc2ccccc2)NC(=O)[C@H](CO)NC(=O)c2coc(-c3ccccc3)n2)C(=O)O)o1,84
13,COC(=O)[C@H](CC(C)C)NC(=O)[C@H](CO)NC(=O)[C@H](Cc1ccccc1)NC(=O)/C=C/c1ccc(F)cc1,57
14,O=C(CNC(=O)[C@@H]1CCCN1C(=O)c1coc(-c2ccccc2)n1)N[C@@H](Cc1ccccc1)C(=O)Nc1ccc(F)cc1F,89
15,CC(C)CCNC(=O)[C@H](CO)NC(=O)CNC(=O)[C@H](CO)NC(=O)/C=C/c1ccc(F)cc1,85
16,O=C(CNC(=O)[C@H](Cc1cn(C(c2ccccc2)(c2ccccc2)c2ccccc2)cn1)NC(=O)c1coc(-c2ccccc2)n1)N[C@@H](Cc1cn(C(c2ccccc2)(c2ccccc2)c2ccccc2)cn1)C(=O)O,95
17,CN(C(=O)[C@H](Cc1cnc[nH]1)NC(=O)OCc1ccccc1)[C@@H](Cc1ccc(O)cc1)C(=O)N(C)[C@@H](Cc1ccccc1)C(=O)O (Cbz-His-[NMeY]-[NMeF]-OH),54
18,C=CCCCCCCCCCOC(=O)[C@H](CCC(N)=O)NC(=O)[C@H](Cc1ccccc1)NC(=O)[C@H](CO)NC(=O)CCc1ccccc1,120
19,O=C(CNC(=O)[C@H](Cc1ccc(O)cc1)NCCc1ccc(F)cc1)N[C@@H](Cc1ccc(O)cc1)C(=O)N1CCOCC1,92
20,CCCCCCCCCCCC(=O)N[C@@H](Cc1c[nH]cn1)C(=O)N[C@@H](Cc1c[nH]cn1)C(=O)N[C@@H](CO)C(=O)Nc1ccccc1N,88

row,Compound,inhibition [%]
1,O=C(CCc1ccccc1)N[C@@H](CO)C(=O)N[C@@H](Cc1ccccc1)C(=O)N[C@@H](CO)C(=O)NCc1ccccc1 (Hydrocinnamoyl-Ser-Phe-Ser-NHBn),95
2,COC(=O)[C@H](CC(C)C)NC(=O)[C@H](COC(C)(C)C)NC(=O)[C@H](Cc1ccccc1)NC(=O)CCc1ccccc1,81
3,CC[C@H](C)[C@H](NC(=O)[C@H](Cc1ccccc1)NC(=O)c1cccnc1)C(=O)N[C@@H](CCCNC(=N)N)C(=O)OC (Nicotinoyl-Phe-Ile-Arg-OMe),105
4,CCCCCCCCCCC(=O)N[C@@H](Cc1ccc(O)cc1)C(=O)N[C@@H](Cc1c[nH]cn1)C(=O)N[C@@H](Cc1ccc(O)cc1)C(=O)NOC(C)(C)C,79
5,CCCCCCCCCCCCCCCC(=O)N[C@@H](Cc1ccc(O)cc1)C(=O)N[C@@H](Cc1ccc(O)cc1)C(=O)N[C@@H](Cc1ccc(O)cc1)C(=O)OCCCl,114
6,O=C(N[C@@H](Cc1ccc(O)cc1)C(=O)N[C@@H](Cc1ccc(O)cc1)C(=O)N[C@@H](Cc1ccc(O)cc1)C(=O)O)c1ccc(F)cc1F,106
7,CCCCCCCCCCC(=O)N[C@@H](Cc1c[nH]cn1)C(=O)N[C@@H](Cc1ccccc1)C(=O)N[C@@H](Cc1ccc(O)cc1)C(=O)Nc1ccccc1N,34
8,NCCCC[C@H](NC(=O)c1coc(-c2ccccc2)n1)C(=O)NCC(=O)N[C@@H](Cc1ccc(O)cc1)C(=O)O,100
9,CCCCCCCCCCCOc1ccc(C(=O)N[C@@H](Cc2ccc(O)cc2)C(=O)N[C@@H](Cc2ccc(O)cc2)C(=O)N[C@@H](Cc2ccc(O)cc2)C(=O)NCCCn2ccnc2)cc1,48
10,CC[C@H](C)[C@H](NC(=O)CCc1ccc(F)cc1)C(=O)N[C@@H](C)C(=O)N[C@@H](CCC(N)=O)C(=O)NNc1ccccc1,81
11,C[C@@H](O)[C@H](NC(=O)C(Br)C(Br)c1ccccc1)C(=O)N[C@@H](Cc1ccccc1)C(=O)N[C@@H](CCC(N)=O)C(=O)OCCCCO (some centres undefined),60
12,CCCCCCCCCCCOc1ccc(C(=O)N[C@@H](Cc2ccc(O)cc2)C(=O)N[C@@H](Cc2ccc(O)cc2)C(=O)N[C@@H](Cc2ccc(O)cc2)C(=O)OCCCl)cc1,107
13,C=CCCCCCCCCCOC(=O)[C@H](CO)NC(=O)CNC(=O)[C@H](CO)NC(=O)/C=C/c1ccc(F)cc1,57
14,O=C(N[C@@H](Cc1ccc(O)cc1)C(=O)N[C@@H](Cc1ccc(O)cc1)C(=O)N[C@@H](Cc1ccc(O)cc1)C(=O)NC1CCCCC1)c1ccc(F)cc1F,88
15,C[C@H](NC(=O)CCc1ccccc1)C(=O)N[C@@H](Cc1ccccc1)C(=O)N[C@@H](CCC(N)=O)C(=O)NNc1ccccc1,5
16,NCCOC(=O)[C@H](Cc1ccc(O)cc1)NC(=O)[C@H](Cc1ccc(O)cc1)NC(=O)[C@H](Cc1ccc(O)cc1)NC(=O)c1ccc(F)cc1F,97
17,CC[C@H](C)[C@H](NC(=O)c1ccc(-c2ccccc2)cc1)C(=O)N[C@@H](C(=O)N[C@@H](CCC(N)=O)C(=O)OCCc1scnc1C)C(C)C,86
18,O=C(/C=C/c1ccc(F)cc1)N[C@@H](CO)C(=O)NCC(=O)N[C@@H](CO)C(=O)NC1CCCCC1,81
19,CC(C)C[C@H](NC(=O)[C@H](COC(C)(C)C)NC(=O)[C@H](Cc1ccccc1)NC(=O)c1ccc(-c2ccccc2)cc1)C(=O)OCCCl,87
20,O=C(CNC(=O)[C@H](Cc1ccc(O)cc1)NC(=O)c1ccc(F)cc1)N[C@@H](Cc1ccc(O)cc1)C(=O)Nc1ccc(F)cc1F,98

row,Compound,inhibition [%]
1,CCCCCCCCCCOc1ccc(C(=O)N[C@@H](Cc2c[nH]cn2)C(=O)N[C@@H](Cc2c[nH]cn2)C(=O)N[C@@H](CO)C(=O)O)cc1,74
2,C[C@@H](O)[C@H](NC(=O)/C=C/c1ccccc1)C(=O)N[C@@H](Cc1ccccc1)C(=O)N[C@@H](CCC(N)=O)C(=O)NC1CCCCC1,75
3,CCCCCCCCCCCCCCCCNC(=O)[C@H](CC1CCCC1)NC(=O)[C@H](CCC(N)=O)NC(=O)[C@@H](NC(=O)CCC(O)CBr)[C@@H](C)O (some centres undefined),75
4,CC(C)C[C@H](NC(=O)c1coc(-c2ccccc2)n1)C(=O)NCC(=O)N[C@@H](Cc1c[nH]cn1)C(=O)Nc1ccc(F)cc1F,88
5,O=C(CNC(=O)[C@H](Cc1c[nH]cn1)NC(=O)OCc1ccccc1)N[C@@H](Cc1ccc(O)cc1)C(=O)NCCCn1ccnc1,85
6,CCCCCCCCCCCCCCCC(=O)N[C@@H](Cc1ccc(O)cc1)C(=O)N[C@@H](Cc1ccc(O)cc1)C(=O)N[C@@H](Cc1ccc(O)cc1)C(=O)O (Palmitoyl-Tyr-Tyr-Tyr-OH),93
7,COC(=O)[C@H](CC(C)C)NC(=O)[C@H](CO)NC(=O)[C@H](Cc1ccccc1)NC(=O)CCc1ccccc1,69
8,CN(CCc1ccccn1)C(=O)[C@H](Cc1ccc(O)cc1)NC(=O)CNC(=O)[C@H](Cc1c[nH]cn1)NC(=O)OCc1ccccc1,85
9,NC(=O)CC[C@H](NC(=O)[C@H](Cc1ccccc1)NC(=O)CNC(=O)CCc1ccccc1)C(=O)Nc1ccccc1 (Hydrocinnamoyl-Gly-Phe-Gln-NHPh),80
10,C=CCOC(=O)[C@H](Cc1cn(C(c2ccccc2)(c2ccccc2)c2ccccc2)cn1)NC(=O)[C@H](Cc1ccccc1)NC(=O)CNC(=O)c1coc(-c2ccccc2)n1,55
11,CCCCCCCCCCCOc1ccc(C(=O)N[C@@H](Cc2ccc(O)cc2)C(=O)N[C@@H](Cc2ccc(O)cc2)C(=O)N[C@@H](Cc2ccc(O)cc2)C(=O)N(C)OC)cc1,75
12,NC(=O)[C@H](Cc1ccc(O)cc1)NC(=O)CCNC(=O)[C@H](Cc1c[nH]cn1)NC(=O)OCc1ccccc1,89
13,NC(=O)CC[C@H](NC(=O)[C@H](Cc1ccccc1)NC(=O)[C@H](CO)NC(=O)CCc1ccccc1)C(=O)Nc1ccc(F)cc1,88
14,C[C@@H](NC(=O)CCc1ccccc1)C(=O)N[C@@H](Cc1ccccc1)C(=O)N[C@@H](CCC(=O)O)C(=O)NCCO,98
15,NNC(=O)[C@H](CCC(N)=O)NC(=O)[C@H](Cc1ccccc1)NC(=O)CNC(=O)CCc1ccccc1 (Hydrocinnamoyl-Gly-Phe-Gln-NHNH2),93
16,CC(C)C[C@H](NC(=O)[C@H](COC(C)(C)C)NC(=O)[C@H](Cc1ccccc1)NC(=O)CCc1ccccc1)C(=O)OCCCl,109
17,O=C(N[C@@H](Cc1ccc(O)cc1)C(=O)N[C@@H](Cc1ccc(O)cc1)C(=O)N[C@@H](Cc1ccc(O)cc1)C(=O)OCCCn1ccnc1)c1ccc(F)cc1F,96
18,COC(=O)[C@H](Cc1ccccc1)NC(=O)[C@H](Cc1ccccc1)NC(=O)[C@H](CC(C)C)NC(=O)/C=C/c1ccccc1,-2
19,CCCCCCCCCCC(=O)N[C@@H](Cc1ccc(O)cc1)C(=O)N[C@@H](Cc1c[nH]cn1)C(=O)N[C@@H](Cc1c[nH]cn1)C(=O)Nc1ccccc1N,87
